Experimental data gathered from unrelated publications.
Lines come from different studies, so protocols differ.
Action: inhibitor
CDK9 with cyclin T1: Cyclin-dependent kinase 9, with cyclin T1 (CDK9, Homo sapiens, UniProt P50750)
DPP4: Dipeptidyl peptidase 4 (DPP4, Homo sapiens, UniProt P27487)
ACHE: Acetylcholinesterase (ACHE, Homo sapiens, UniProt P22303)
APOBEC3G: DNA dC->dU-editing enzyme APOBEC-3G (APOBEC3G, Homo sapiens, UniProt Q9HC16)

Structure (SMILES)	target	test	test system	setting	IC50 [µM]
COc1c(-c2ccc3c(c2)OCO3)oc2c(ccc3occc32)c1=O	CDK9 with cyclin T1	enzyme activity, ADP detection	–	–	38.4
C[C@H]1CN(c2n[nH]c3nc(N[C@H]4CC[C@H](NS(=O)(=O)CCC(F)(F)F)CC4)ncc23)CCO1	Cyclin-dependent kinase 9 (CDK9, Homo sapiens, UniProt P50750)	cell-free assay, chemoproteomics	–	lysate	> 20
CC[C@H]1NC(=O)[C@@H]2CSC(=N2)[C@@H](Cc2ccccc2)N(C)C(=O)[C@@H]2CCCN2C(=O)[C@H](C(C)C)N(C)C(=O)[C@H](Cc2ccccc2)OC(=O)[C@H](C)[C@@H](C)NC(=O)[C@@H]([C@@H](C)O)NC(=O)[C@@H](CC(C)C)N(C)C(=O)[C@@H]2CSC1=N2	DPP4	enzyme activity	–	–	347
C=CCn1c2cc(OC(=O)CCCCN3CCN(Cc4cccc(C)c4)CC3)ccc2c2ccnc(C)c21	ACHE	enzyme activity, Ellman	–	–	0.0358
Cc1cc(C)nc(Nc2ncc(C(=O)NCCc3c(C)[nH]c4ccccc34)cn2)c1	Cytochrome P450 2C8 (CYP2C8, Homo sapiens, UniProt P10632)	enzyme activity	human, liver microsomes	–	4
CC[C@H](C)[C@H](N)C(=O)N[C@@H](Cc1c[nH]cn1)C(=O)N[C@@H](CC(C)C)C(=O)N[C@@H](Cc1ccc(O)cc1)C(=O)N[C@@H](Cc1ccc(O)cc1)C(=O)N[C@@H](Cc1ccccc1)C(=O)N[C@@H](CC(=O)O)C(=O)O	APOBEC3G	enzyme activity	–	pH 7.4	110
CC(C)[C@H](N)C(=O)N1CCC[C@H]1C(=O)N[C@H](C(=O)N1CCC[C@H]1C(=O)N[C@@H](CCC(N)=O)C(=O)O)C(C)C	DPP4	enzyme activity, absorbance	–	pH 8	112
CC(C)C[C@@H]1C(=O)N[C@H]([C@@H](C)O)C(=O)N[C@H](C)[C@@H](C)C(=O)O[C@@H](Cc2ccccc2)C(=O)N(C)[C@@H](C(C)C)C(=O)N2CCC[C@H]2C(=O)N(C)[C@H](Cc2ccccc2)C2=N[C@@H](CS2)C(=O)N[C@H](C)C2=N[C@@H](CS2)C(=O)N1C	DPP4	enzyme activity	–	–	164
CC[C@H](C)[C@H](N)C(=O)N1CCC[C@H]1C(=O)N[C@H](C(=O)N1CCC[C@H]1C(=O)N[C@H](C(=O)O)[C@@H](C)CC)C(C)C	DPP4	enzyme activity, absorbance	–	pH 8	57
COc1c(-c2ccccc2)oc2c(ccc3occc32)c1=O	CDK9 with cyclin T1	enzyme activity, ADP detection	–	–	> 100
CC[C@H](C)[C@H](NC(=O)[C@@H]1CCCN1C(=O)[C@@H](NC(=O)[C@@H]1CCCN1C(=O)[C@@H](N)C(C)C)C(C)C)C(=O)O	DPP4	enzyme activity, absorbance	–	pH 8	103
CSCC[C@H](NC(=O)[C@H](Cc1c[nH]cn1)NC(=O)[C@H](Cc1c[nH]cn1)NC(=O)[C@@H](N)CCCCN)C(=O)N[C@@H](Cc1ccc(O)cc1)C(=O)N[C@H](C(=O)N[C@@H](CO)C(=O)NCC(=O)N[C@@H](CCCCN)C(=O)N[C@@H](C)C(=O)N[C@@H](CCCNC(=N)N)C(=O)NCC(=O)N[C@@H](Cc1c[nH]c2ccccc12)C(=O)N[C@@H](Cc1ccccc1)C(=O)O)C(C)C	APOBEC3G	enzyme activity	–	pH 7.4	80
C=CCn1c2cc(OC(=O)CCCCN3CCN(Cc4ccccc4F)CC3)ccc2c2ccnc(C)c21	ACHE	enzyme activity, Ellman	–	–	0.15
CC(C)[C@H](N)C(=O)N1CCC[C@H]1C(=O)N[C@H](C(=O)N1CCC[C@H]1C(=O)N[C@H](C(=O)O)C(C)C)C(C)C	DPP4	enzyme activity, absorbance	–	pH 8	59.1
